Experimental data published in ChEMBL document CHEMBL1135063, “Cytotoxic and antibacterial activity of 2-oxopurine derivatives” (Bioorg Med Chem Lett, 2002).
Converted amounts (≈) assume the structure as drawn.

Experiments:
K562 [1] = assay: Cytotoxicity against chronic myelogenous leukemia cell line K-562 was determined by measuring [3H]thymidine incorporation after 48 h; format: functional, cell-based; conditions: Homo sapiens
How it was run: (§1)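 K-562 cells in RPMI 1640 with 10% FCS, 2 mM L-glutamine and kanamycin, humidified 5% CO2. Log-phase cells seeded at 2 × 10^4 cells/mL and exposed to compound (DMSO, 0.05% final) over a 10 to 0.078 range for 48 h. Cells were then pulsed 2 h with [3H]-thymidine, filter-harvested and cell-associated radioactivity counted. Percent inhibition or IC50 is reported with SD.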

K562 [2] = assay: Cytotoxicity against chronic myelogenous leukemia cell line K-562 was determined by measuring [3H]thymidine incorporation at a concentration 10 ug/mL after 48 h; format: functional; conditions: Homo sapiens; how it was run: as §1
Lacticaseibacillus casei [3] = assay: Tested for antibacterial activity against Lactobacillus casei; format: functional
[4] = test system: Mycobacterium tuberculosis; assay: Tested for percent inhibition against Mycobacterium tuberculosis at a concentration of 12.5 ug/mL; format: functional
How it was run: (§2)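 M. tuberculosis H37Rv (ATCC 27294) grown in BACTEC 12B medium; inhibition read out by Microplate Alamar Blue assay.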

[5] = test system: Mycobacterium tuberculosis; assay: Antibacterial activity was evaluated against Mycobacterium tuberculosis; format: functional; how it was run: as §2
K562 [6] = assay: Concentration that reduces [3H]thymidine incorporation by 50% in chronic myelogenous leukemia cell line K-562 after 5 h; format: functional, cell-based; conditions: Homo sapiens
How it was run: (§3)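 K-562 cells in RPMI 1640 with 10% FCS, 2 mM L-glutamine and kanamycin, 5% CO2. Log-phase cells seeded at 4 × 10^4 cells/mL and exposed to compound (DMSO, 0.05% final) over a 10 to 0.078 range for 5 h. Cells were then pulsed 2 h with [3H]-thymidine, harvested onto fiberglass filters and counted. IC50 is the concentration inhibiting incorporation by 50%. Values are given with SD.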

K562 [7] = assay: Cytotoxicity against chronic myelogenous leukemia cell line K-562 was determined by measuring [3H]thymidine incorporation at a concentration of 1.25 ug/mL after 48 h; format: functional; conditions: Homo sapiens; how it was run: as §1
K562 [8] = assay: Cytotoxicity against chronic myelogenous leukemia cell line K-562 was determined by measuring [3H]-thymidine incorporation at a concentration of 1.25 ug/mL after 5 h; format: functional; conditions: Homo sapiens; how it was run: as §3
K562 [9] = assay: Cytotoxicity against chronic myelogenous leukemia cell line K-562 was determined by measuring [3H]thymidine incorporation at a concentration of 10 ug/mL after 48 h; format: functional; conditions: Homo sapiens; how it was run: as §1
K562 [10] = assay: Cytotoxicity against chronic myelogenous leukemia cell line K-562 was determined by measuring [3H]thymidine incorporation at a concentration of 10 ug/mL after 5 h; format: functional; conditions: Homo sapiens; how it was run: as §3
K562 [11] = assay: Cytotoxicity against chronic myelogenous leukemia cell line K-562 was determined by measuring [3H]thymidine incorporation at a concentration 1 ug/mL after 48 h; format: functional; conditions: Homo sapiens; how it was run: as §1
K562 [12] = assay: Cytotoxicity against chronic myelogenous leukemia cell line K-562 was determined by measuring [3H]thymidine incorporation at a concentration of 1 ug/mL after 5 h; format: functional; conditions: Homo sapiens; how it was run: as §3
[13] = test system: Mycobacterium tuberculosis; assay: Tested for percent inhibition against Mycobacterium tuberculosis at concentration of 12.5 ug/mL; format: functional; how it was run: as §2
Lacticaseibacillus casei [14] = assay: Tested for inhibitory effect on Gram-positive bacterium; Lactobacillus casei; format: functional
[15] = test system: Mycobacterium tuberculosis; assay: Tested for percent inhibition against Mycobacterium tuberculosis at 12.5 ug/mL concentration; format: functional; how it was run: as §2
K562 [16] = assay: Cytotoxicity against chronic myelogenous leukemia cell line K-562 was determined by measuring [3H]thymidine incorporation at a concentration of 1.00 ug/mL after 48 h; format: functional; conditions: Homo sapiens; how it was run: as §1
K562 [17] = assay: Cytotoxicity against chronic myelogenous leukemia cell line K-562 was determined by measuring [3H]thymidine incorporation at a concentration of 1.00 ug/mL after 5 h; format: functional; conditions: Homo sapiens; how it was run: as §3
Mycobacterium avium = assay: Tested for percent inhibition against Mycobacterium avium at 12.5 ug/mL; format: functional
[18] = test system: Mycobacterium tuberculosis; assay: Tested for percent inhibition against Mycobacterium tuberculosis at 12.5 ug/mL; format: functional; how it was run: as §2
[19] = test system: Mycobacterium tuberculosis; assay: Tested for antibacterial activity against Mycobacterium tuberculosis; format: functional; how it was run: as §2
Vero = assay: Tested for inhibition against Vero cells at 12.5 ug/mL; format: functional, cell-based; conditions: Chlorocebus sabaeus
K562 [20] = assay: Cytotoxicity against chronic myelogenous leukemia cell line K-562 determined using [3H]thymidine incorporation at a concentration 10 ug/mL after 48 h; format: functional; conditions: Homo sapiens; how it was run: as §1
K562 [21] = assay: Cytotoxicity against chronic myelogenous leukemia cell line K-562 determined using [3H]thymidine incorporation at a concentration of 1.00 ug/mL after 48 h; format: functional; conditions: Homo sapiens; how it was run: as §1
K562 [22] = assay: Cytotoxicity against chronic myelogenous leukemia cell line K-562 was determined by measuring [3H]thymidine incorporation after 5 h; format: functional, cell-based; conditions: Homo sapiens; how it was run: as §3

| SMILES | IC50 (K562 [1]) | inhibition at 10 µg/mL (K562 [2]) | IC50 (K562 [6]) | inhibition at 1.25 µg/mL (K562 [7]) | inhibition at 10 µg/mL (K562 [10]) | also measured |
| --- | --- | --- | --- | --- | --- | --- |
| CC(C)c1c2ncn(Cc3ccccc3)c2nc(=O)n1Cc1ccccc1 | > 10 µg/mL | 18% |  |  |  |  |
| CC(C)C1c2ncn(Cc3ccccc3)c2NC(=O)N1Cc1ccccc1 (configuration not stated) | 10 µg/mL (≈ 27.7 µM) | 51% |  |  |  |  |
| O=c1nc2c(ncn2Cc2ccccc2)c(-c2ccco2)n1Cc1ccccc1 |  |  |  |  |  | MIC (Lacticaseibacillus casei [3]): > 10 µg/mL; inhibition at 12.5 µg/mL [4]: 0% |
| CCC1(c2ccccc2)c2ncn(Cc3ccccc3)c2NC(=O)N1Cc1ccccc1 (configuration not stated) |  | 80% |  |  |  |  |
| Clc1nc(-c2cccs2)c2ncn(Cc3ccccc3)c2n1 |  |  |  |  |  | MIC [5]: 1.56 µg/mL (≈ 4.77 µM) |
| O=c1nc2c(cn1Cc1ccccc1)ncn2Cc1ccccc1 | > 10 µg/mL |  | > 10 µg/mL | 5.7% | 16% | inhibition at 1.25 µg/mL (K562 [8]): 4.4%; inhibition at 10 µg/mL (K562 [9]): 37% |
| O=C1Nc2[nH]cnc2C(C#CC2CC2)(C(F)(F)F)N1 (configuration not stated) | > 1 µg/mL |  | > 1 µg/mL |  |  | inhibition at 1 µg/mL (K562 [11]): 0.8%; inhibition at 1 µg/mL (K562 [12]): 0.3% |
| O=c1nc2c(ncn2Cc2ccccc2)c(-c2cccs2)n1Cc1ccccc1 |  |  |  |  |  | MIC (Lacticaseibacillus casei [3]): > 10 µg/mL; inhibition at 12.5 µg/mL [13]: 0% |
| O=C1N(Cc2ccccc2)c2nc[nH]c2C(c2ccccc2)N1Cc1ccccc1 (configuration not stated) | > 10 µg/mL | 32% |  |  |  | MIC (Lacticaseibacillus casei [14]): 10 µg/mL (≈ 25.3 µM) |
| O=c1nc2c(ncn2Cc2ccccc2)c(C(F)(F)F)n1Cc1ccccc1 | > 10 µg/mL | 11% |  |  |  |  |
| O=C1Nc2c(ncn2Cc2ccccc2)C(C#CC2CC2)(C(F)(F)F)N1Cc1ccccc1 (configuration not stated) | 0.2 µg/mL (≈ 0.444 µM) | 100% | 0.4 µg/mL (≈ 0.888 µM) | 99% | 94% | inhibition at 1.25 µg/mL (K562 [8]): 66% |
| CC1c2ncn(Cc3ccccc3)c2NC(=O)N1Cc1ccccc1 (configuration not stated) | 1.4 µg/mL (≈ 4.21 µM) | 98% | 2.5 µg/mL (≈ 7.52 µM) | 33% | 76.4% |  |
| O=C1Nc2c(ncn2Cc2ccccc2)C(c2ccccc2)N1Cc1ccccc1 (configuration not stated) | 0.2 µg/mL (≈ 0.507 µM) | 90% | 5.1 µg/mL (≈ 12.9 µM) | 85% | 69% | inhibition at 1.25 µg/mL (K562 [8]): 9.1% |
| O=C1Nc2c(ncn2Cc2ccccc2)C(C#CC2CC2)N1Cc1ccccc1 (configuration not stated) | 1.3 µg/mL (≈ 3.4 µM) | 98% | 1.6 µg/mL (≈ 4.18 µM) | 42% | 90% | inhibition at 1.25 µg/mL (K562 [8]): 35% |
| O=c1nc2c(ncn2Cc2ccccc2)c(-c2ccccc2)n1Cc1ccccc1 |  | 70% |  |  |  | MIC (Lacticaseibacillus casei [3]): > 10 µg/mL; inhibition at 12.5 µg/mL [15]: 0% |
| O=c1nc2c(ncn2Cc2ccccc2)c(C#Cc2ccccc2)n1Cc1ccccc1 | 0.7 µg/mL (≈ 1.68 µM) | 100% | 1 µg/mL (≈ 2.4 µM) |  |  | inhibition at 1 µg/mL (K562 [16]): 90%; inhibition at 1 µg/mL (K562 [17]): 48%; MIC (Lacticaseibacillus casei [3]): > 10 µg/mL; inhibition at 12.5 µg/mL (Mycobacterium avium): 60%; inhibition at 12.5 µg/mL [18]: 95%; MIC [19]: 12.5 µg/mL (≈ 30 µM); IC50 (Vero): < 0.2 µg/mL |
| O=C1Nc2c(ncn2Cc2ccccc2)C(C#Cc2ccccc2)N1Cc1ccccc1 (configuration not stated) | 0.8 µg/mL (≈ 1.91 µM) |  | 1.4 µg/mL (≈ 3.35 µM) |  |  | inhibition at 10 µg/mL (K562 [20]): 100%; inhibition at 1 µg/mL (K562 [21]): 59%; inhibition at 1 µg/mL (K562 [17]): 20% |
| Sc1ncnc2nc[nH]c12 [MERCAPTOPURINE ANHYDROUS] | 0.4 µg/mL (≈ 2.63 µM) |  |  |  |  | IC50 (K562 [22]): 8.5 µg/mL (≈ 55.9 µM) |
| O=C1Nc2c(ncn2Cc2ccccc2)C(C(F)(F)F)N1Cc1ccccc1 (configuration not stated) | 2 µg/mL (≈ 5.18 µM) | 97% | 10 µg/mL (≈ 25.9 µM) | 26% | 51% | inhibition at 1.25 µg/mL (K562 [8]): 15.4% |
| O=C1Nc2ncn(Cc3ccccc3)c2C(c2ccccc2)N1Cc1ccccc1 (configuration not stated) | > 10 µg/mL | 48% |  |  |  |  |
| O=c1nc2c(ncn2Cc2ccccc2)c(C#CC2CC2)n1Cc1ccccc1 | 0.2 µg/mL (≈ 0.526 µM) | 97% | 0.4 µg/mL (≈ 1.05 µM) | 100% | 98% | inhibition at 1.25 µg/mL (K562 [8]): 98% |
